Measured values from different studies.
Protocols differ between the studies behind these lines.
Read-out: microbial growth

Cc1ccc(C)n1-c1ccc(-c2nnc(-c3ccccc3Cl)[nH]2)cc1
MIC (Saccharomyces cerevisiae; broth dilution; ATCC9763): 8 µg/mL

Cl.Oc1ccc(-c2nc(-c3ccc(Oc4ccc5c(c4)CNCC5)cc3)no2)cc1
MIC (Clostridioides difficile; broth dilution; 48 h): 4 µg/mL

OC(Cn1cncn1)(Cn1cncn1)c1ccc(F)cc1F
MIC (Saccharomyces cerevisiae): 4 µg/mL

Cc1cc(C)n(C(=O)c2ccc(-n3c(C)ccc3C)cc2)n1
MIC (Saccharomyces cerevisiae; broth dilution; ATCC9763): > 500 µg/mL

CC[C@@H]([C@H](C)O)n1ncn(-c2ccc(N3CCN(c4ccc(OC[C@@H]5CO[C@@](Cn6cncn6)(c6ccc(F)cc6F)C5)cc4)CC3)cc2)c1=O
MIC (Saccharomyces cerevisiae; BY4743; 72 h): < 0.3 µM

C/C=C/C/C=C/CCC(=O)[C@H]1O[C@H]1C(N)=O
MIC (Saccharomyces cerevisiae): 10 to 12 µM

CNc1ccc(-c2nc(-c3ccc(Oc4ccccc4)cc3)no2)cc1
MIC (Clostridioides difficile; broth dilution; 48 h): 8 µg/mL

Cc1ccc(C)n1-c1ccc(C(=O)NNC=O)cc1
MIC (Saccharomyces cerevisiae; broth dilution; ATCC9763): 250 µg/mL

O=[N+]([O-])c1cc(-c2nc(-c3ccc(Oc4ccc(C(F)(F)F)cc4)cc3)no2)cnc1O
MIC (Clostridioides difficile; broth dilution; ATCC43255; 48 h): 2 to 4 µg/mL

Cc1ccc(C)n1-c1ccc(-c2nnc(S)s2)cc1
MIC (Saccharomyces cerevisiae; broth dilution; ATCC9763): 62.5 µg/mL

CC(=O)Nc1ccc(-c2nc(-c3ccc(Oc4ccccc4)cc3)no2)cc1
MIC (Clostridioides difficile; broth dilution; 48 h): > 50 µg/mL

CC(C)(C)C(=O)C(Oc1ccc(Cl)cc1)n1ccnc1 (centres unmarked)
MIC (Saccharomyces cerevisiae): 20 to 25 µM

Oc1c(F)cc(-c2nc(-c3ccc(Oc4ccc(C(F)(F)F)cc4)cc3)no2)cc1F
MIC (Clostridioides difficile; broth dilution; ATCC43255; 48 h): 2 to 4 µg/mL

O=[N+]([O-])c1ccc(-c2nc(-c3ccc(Oc4ccccc4)cc3)no2)cc1
MIC (Clostridioides difficile; broth dilution; 48 h): 8 µg/mL

Cc1cc(=O)[nH]n1C(=O)c1ccc(-n2c(C)ccc2C)cc1
MIC (Saccharomyces cerevisiae; broth dilution; ATCC9763): 250 µg/mL

Oc1ccc(-c2nc(-c3ccc(Oc4ccc(I)cc4)cc3)no2)cc1
MIC (Clostridioides difficile; broth dilution; ATCC43255; 48 h): 8 to 128 µg/mL

O=C(O)COc1ccc(Oc2ccc(-c3noc(-c4ccc(O)cc4)n3)cc2)cc1
MIC (Clostridioides difficile; broth dilution; 48 h): 50 µg/mL
